The source of these data is ChEMBL document CHEMBL1156120, “18F stilbenes and styrylpyridines for PET imaging of A beta plaques in Alzheimer's disease: a miniperspective” (J Med Chem, 2010).

Series [1] has as its target Amyloid-beta precursor protein (Homo sapiens, UniProt P05067). Description: Binding affinity to Beta amyloid aggregates in Alzheimer's disease patient brain by competitive binding assay. The procedure, abridged: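 Competition binding against ¹⁸F-AV-45 (0.04–0.06 nM, diluted in PBS) in postmortem AD brain homogenate (20–25 µg per assay). Competitors were serially diluted 10⁻⁵–10⁻¹⁰ M in PBS with 0.1% bovine serum albumin, in a final volume of 0.5 mL. Inhibition constant (Ki) derived from displacement.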

Series [2] is described as follows: Partition coefficient, log P at pH 7.4. The note with it: octanol/water. The class given is physicochemical.

Molecules are shown by their SMILES.

Chain of Amyloid-beta precursor protein (P05067 whole entry): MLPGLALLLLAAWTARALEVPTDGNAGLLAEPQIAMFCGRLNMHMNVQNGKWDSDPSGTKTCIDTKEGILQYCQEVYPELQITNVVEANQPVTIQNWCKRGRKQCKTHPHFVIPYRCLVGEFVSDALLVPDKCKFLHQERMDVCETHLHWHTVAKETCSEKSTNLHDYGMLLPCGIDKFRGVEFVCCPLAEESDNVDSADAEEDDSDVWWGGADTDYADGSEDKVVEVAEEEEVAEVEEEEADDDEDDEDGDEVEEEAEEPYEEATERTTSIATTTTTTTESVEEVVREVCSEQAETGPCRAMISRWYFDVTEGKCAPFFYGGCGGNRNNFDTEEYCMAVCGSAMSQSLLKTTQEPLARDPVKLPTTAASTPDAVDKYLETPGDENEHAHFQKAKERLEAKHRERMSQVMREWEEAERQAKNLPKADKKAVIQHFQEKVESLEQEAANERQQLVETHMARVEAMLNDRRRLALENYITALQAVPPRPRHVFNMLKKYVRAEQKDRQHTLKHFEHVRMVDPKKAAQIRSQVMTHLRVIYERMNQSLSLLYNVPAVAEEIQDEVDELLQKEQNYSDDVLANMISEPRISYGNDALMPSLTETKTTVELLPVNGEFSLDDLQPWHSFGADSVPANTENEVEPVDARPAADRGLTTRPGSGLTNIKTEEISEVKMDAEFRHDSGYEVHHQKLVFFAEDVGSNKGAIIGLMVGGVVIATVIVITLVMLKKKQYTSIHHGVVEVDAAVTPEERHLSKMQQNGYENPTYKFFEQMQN

Usually Ki stands for a measure of affinity in units of concentration, obtained from inhibition or displacement. On to `CC(=C(C#N)C#N)c1ccc2cc(N(C)CCF)ccc2c1`, for which the affinity in series [1], expressed as Ki, was 172 nM. The same measure, in the same setting: for `CNc1ccc(/C=C/c2ccc(OCC(CO)CF)cc2)cc1` (centres undefined) the value was 5 nM; for `COc1ccc(/C=C/c2cccc(I)c2)cc1`, 22 nM. As to `CN(C)c1ccc(/C=C/c2ccccc2I)cc1`, in series [1], the affinity, expressed as Ki, was 7.7 nM. In series [1], `CN(C)c1ccc(/C=C/c2nc3ccccc3s2)cc1` showed a Ki of 2.3 nM. Still for that read-out and setting: for `CNc1ccc(/C=C/c2ccc(OCCOCCOCCOCCOCCOCCOCCOCCOCCOCCF)cc2)cc1` the value was 12.2 nM; for `CNc1ccc(/C=C/c2ccc(OCCOCCOCCOCCOCCOCCOCCOCCF)cc2)cc1`, 9 nM. In series [1], `CNc1ccc(/C=C/c2ccc(OCCOCCOCCOCCOCCOCCOCCF)cc2)cc1` yielded an inhibition constant (Ki) of 8.2 nM. The same measure, in the same setting: for `Oc1ccc(/C=C/c2cccc(I)c2)cc1` the value was 32 nM. For the compound `CN(C)c1ccc(/C=C/c2cccc(I)c2)cc1`, in series [1], the Ki was 4.5 nM. As usually defined, the logD is the decadic logarithm of the distribution of all forms, ionised or not, between an organic phase and buffer at a given pH. Higher therefore signals a more lipophilic compound. Consider `CNc1ccc(/C=C/c2ccc(OCC(CO)C[18F])cc2)cc1` (centres undefined), for which the pH-dependent lipophilicity (logD) in series [2] worked out at 2.95.

Turning to `CNc1ccc(-c2nc3ccc(O)cc3s2)cn1`, the Ki in series [1] was determined as 1.7 nM. In other words, the single-digit nanomolar range. Still for that read-out and setting: for `CN(C)c1ccc(/C=C/c2ccc(I)cc2)cc1` the value was 2 nM; for `CNc1ccc(/C=C/c2ccc(OCCOCCOCCOCCOCCOCCF)cc2)cc1`, 7.5 nM; for `CNc1ccc(/C=C/c2ccc(OCCOCCOCCOCCOCCOCCOCCOCCOCCF)cc2)cc1`, 18.5 nM. In series [1], `CN(C)c1ccc(/C=C/c2ccc(F)cc2)cc1` yielded an inhibition constant (Ki) of 22 nM. In series [1], `O=C(O)c1cc(/N=N/c2ccc(-c3ccc(/N=N/c4ccc(O)c(C(=O)O)c4)cc3)cc2)ccc1O` [CHRYSAMINE G] yielded a Ki of over 1000 nM. The same measure, in the same setting: for `CNc1ccc(/C=C/c2ccc(OCCOCCOCC[18F])nc2)cc1` [FLORBETAPIR F 18] the value was 2.87 nM; for `CNc1ccc(-c2nc3ccc(O)cc3s2)cc1F` [FLUTEMETAMOL], 0.74 nM.
